Data reported in paper PMC2810129 (Journal of medicinal chemistry, 2009).
Like-named read-outs stand apart in the source and are kept apart here.

Columns and labels:
[1] = tested on: J774 murine monocyte-like macrophage line (subclone G8); assay: Toxicity assay; assay type: cell-based
PfKASIII [2] = biological target: T1, PfKASIII (Plasmodium falciparum, UniProt O77078); assay: PfKASIII inhibitor screen; assay type: biochemical
PfKASIII [3] = biological target: T1, PfKASIII; conditions: read-out: PfKASIII IC50; cited from earlier work
bacterial KAS enzymes = conditions: cited from earlier work
P. falciparum parasites = assay: In vitro malaria growth inhibition assay, strain not specified or both strains; assay type: cell-based, Plasmodium falciparum; conditions: drug resistant and sensitive parasites
Procedure, shortened: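 P. falciparum D6 (chloroquine-sensitive, Sierra Leone I) and W2 (chloroquine-resistant, Indochina I) clones were cultured under 90% N2/5% O2/5% CO2 with 10% human serum and 6% haematocrit A+ red cells. Cultures at 3% parasitaemia with ≥70% rings were put on predosed plates for 24 h. [3H]-hypoxanthine was then added for 18 h, and cells were harvested and counted. IC50 was taken from a four-parameter nonlinear regression.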

NC1CCC(S(=O)(=O)c2cc(O)c3ccccc3c2O)CC1 (stereo not drawn) [Compound 3b]
toxicity against the mammalian cell line (in words) [1]: little toxicity

Cc1ccc(S(=O)(=O)c2cc(O)c3ccccc3c2O)cc1 [Compound 3a]
toxicity against the mammalian cell line (in words) [1]: little toxicity

Nc1ccc(S(=O)(=O)c2cc(O)c3ccccc3c2O)c(Cl)c1 [Compound 3c]
PfKASIII inhibition (in words) (PfKASIII [2]): the most potent compound within the class of sulfonyls

C=C/C(C)=C/[C@@]1(C)SC(=O)C(C)=C1O [Thiolactomycin]
IC50 (PfKASIII [3]): > 330 µM
in vivo IC50, bacterial KAS enzymes (bacterial KAS enzymes): 75 µM

CCCCS(=O)(=O)CCOC(=O)c1ccc([N+](=O)[O-])cc1 [Compound 3r]
antimalarial activity / parasite growth inhibition (in words) (P. falciparum parasites): fail to inhibit parasite growth
toxicity against the mammalian cell line (in words) [1]: significant toxicity
PfKASIII inhibition (in words) (PfKASIII [2]): potent inhibitors of PfKASIII

Cc1ccc(S/C=C/S(=O)(=O)Cc2ccccc2)cc1 [Compound 3n]
toxicity against the mammalian cell line (in words) [1]: significant toxicity

COc1ncnc(NS(=O)(=O)c2ccc(N)cc2)c1OC [Compound 2c]
antimalarial activity / parasite growth inhibition (in words) (P. falciparum parasites): robust antimalarial activity
IC50 (PfKASIII [2]): > 1000 µM
PfKASIII inhibition (in words) (PfKASIII [2]): failed to inhibit PfKASIII at the highest concentration tested

c1ccc(SSc2ccccc2)cc1 [Compound 1d]
toxicity against the mammalian cell line (in words) [1]: little toxicity

O=[N+]([O-])c1c(Cl)sc(Cl)c1S(=O)(=O)Nc1ccc(C(F)(F)F)cc1 [Compound 2g]
antimalarial activity / parasite growth inhibition (in words) (P. falciparum parasites): modest activity

O=S(=O)(Nc1cccc(Cl)c1)c1ccccc1 [Compound 2b]
toxicity against the mammalian cell line (in words) [1]: significant toxicity

CC(C)c1ccc(S(=O)(=O)c2ccc(C(C)C)cc2)cc1 [Compound 3g]
toxicity against the mammalian cell line (in words) [1]: significant toxicity

C/C=C/CCCCCCCC(=O)NS(=O)(=O)c1ccc(N)cc1 [Compound 2e]
IC50 (PfKASIII [2]): > 1000 µM
PfKASIII inhibition (in words) (PfKASIII [2]): failed to inhibit PfKASIII at the highest concentration tested
